# Test results: ChEMBL document CHEMBL1147076, “Antitumor activity of MLN8054, an orally active small-molecule inhibitor of Aurora A kinase” (Proc Natl Acad Sci U S A, 2007)
# Activity calls are given as the source filed them. The calls are words filed in the database; no cut-off is given here.
# Tests used:
# [1] = target: Ribosomal protein S6 kinase alpha-4 (Homo sapiens) (UniProt O75676); experiment: Activity of human MSK2 kinase at 1 uM
# Method in brief: (§1)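 Single-point kinase profiling: each kinase in a 226-kinase panel tested with compound at 1 μM and ATP at 10 μM in every assay, run by an external screening service.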
# [2] = target: Tyrosine-protein kinase CSK (Homo sapiens) (UniProt P41240); experiment: Activity of human CSK kinase at 1 uM; method in brief: as §1
# [3] = target: Serine/threonine-protein kinase Sgk2 (Homo sapiens) (UniProt Q9HBY8); experiment: Activity of human SGK2 kinase at 1 uM
# Chain of Serine/threonine-protein kinase Sgk2 (Homo sapiens) (Q9HBY8 whole entry): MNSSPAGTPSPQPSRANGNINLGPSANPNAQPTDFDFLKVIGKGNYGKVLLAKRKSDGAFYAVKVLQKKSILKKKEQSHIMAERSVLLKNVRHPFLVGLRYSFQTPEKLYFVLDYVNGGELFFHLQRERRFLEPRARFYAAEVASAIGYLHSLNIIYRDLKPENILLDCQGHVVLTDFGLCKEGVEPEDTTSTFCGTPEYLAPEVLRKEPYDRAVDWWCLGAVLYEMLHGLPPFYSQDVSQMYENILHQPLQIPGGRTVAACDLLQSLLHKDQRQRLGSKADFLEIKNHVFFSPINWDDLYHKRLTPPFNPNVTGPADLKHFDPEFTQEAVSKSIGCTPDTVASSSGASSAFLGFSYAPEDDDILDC
# Method in brief: (§2)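 Single-point screen in a 226-kinase panel run by an outside service. Test compound at 1 μM with ATP at 10 μM in every assay. Other assay conditions are not given.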
# [4] = tested on: MDA-MB-231; experiment: Antiproliferative activity against human MDAMB231 cells after 96 hrs by BrdU cell proliferation ELISA; assay type: functional, cell-based; settings: MDA-MB-231, 96 h
# Method in brief: (§3)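 BrdU incorporation proliferation assay on cultured human tumor lines; IC50 values derived from growth inhibition.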
# [5] = target: PAS domain-containing serine/threonine-protein kinase (Homo sapiens) (UniProt Q96RG2); experiment: Activity of human PASK kinase at 1 uM; method in brief: as §1
# [6] = target: Protein-tyrosine kinase 6 (Homo sapiens) (UniProt Q13882); experiment: Activity of human BRK kinase at 1 uM
# Chain of Protein-tyrosine kinase 6 (Homo sapiens) (Q13882 whole entry, looked up): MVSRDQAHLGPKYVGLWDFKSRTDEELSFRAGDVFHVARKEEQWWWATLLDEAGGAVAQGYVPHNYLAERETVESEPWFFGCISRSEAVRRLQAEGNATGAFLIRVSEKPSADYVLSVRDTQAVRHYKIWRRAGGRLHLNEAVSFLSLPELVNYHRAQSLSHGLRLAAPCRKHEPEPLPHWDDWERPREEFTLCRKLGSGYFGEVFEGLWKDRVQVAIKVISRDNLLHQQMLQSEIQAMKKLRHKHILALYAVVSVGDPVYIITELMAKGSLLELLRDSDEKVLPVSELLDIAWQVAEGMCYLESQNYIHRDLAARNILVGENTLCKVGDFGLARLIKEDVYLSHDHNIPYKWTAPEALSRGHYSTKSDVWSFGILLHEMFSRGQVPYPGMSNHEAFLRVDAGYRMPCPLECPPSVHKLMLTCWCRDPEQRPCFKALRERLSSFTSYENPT
# [7] = target: Protein kinase C beta type (Homo sapiens) (UniProt P05771); experiment: Activity of human PKC-beta-1 kinase at 1 uM; method in brief: as §2
# [8] = target: Proto-oncogene tyrosine-protein kinase ROS (Homo sapiens) (UniProt P08922); experiment: Activity of human Ros kinase at 1 uM; method in brief: as §2
# [9] = target: Serine/threonine-protein kinase Nek3 (Homo sapiens) (UniProt P51956); experiment: Activity of human NEK3 kinase at 1 uM; method in brief: as §2
# [10] = target: Serine/threonine-protein kinase PAK 2 (Homo sapiens) (UniProt Q13177); experiment: Activity of human PAK2 kinase at 1 uM; method in brief: as §2
# Chain of Serine/threonine-protein kinase PAK 2 (Homo sapiens) (Q13177 whole entry): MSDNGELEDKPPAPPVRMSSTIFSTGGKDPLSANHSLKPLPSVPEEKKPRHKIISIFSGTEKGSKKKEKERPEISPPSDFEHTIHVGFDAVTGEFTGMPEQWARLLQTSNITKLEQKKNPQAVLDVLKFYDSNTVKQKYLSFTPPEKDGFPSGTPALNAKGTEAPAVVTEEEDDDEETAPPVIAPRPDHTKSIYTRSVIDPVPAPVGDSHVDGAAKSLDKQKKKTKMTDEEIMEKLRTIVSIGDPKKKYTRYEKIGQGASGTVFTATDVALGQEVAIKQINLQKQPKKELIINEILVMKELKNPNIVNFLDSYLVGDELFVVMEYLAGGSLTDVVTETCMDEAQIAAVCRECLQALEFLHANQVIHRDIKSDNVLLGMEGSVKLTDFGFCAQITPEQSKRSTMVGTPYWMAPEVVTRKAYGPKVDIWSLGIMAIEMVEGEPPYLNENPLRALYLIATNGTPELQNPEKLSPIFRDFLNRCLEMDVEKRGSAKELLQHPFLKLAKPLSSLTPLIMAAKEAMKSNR
# [11] = tested on: Mus musculus; experiment: Toxicity in human HCT116 cells xenografted into athymic nude NCR nu/nu mouse assessed as decrease in neutrophil count at 30 mg/kg, BID after 21 days; assay type: organism-based, HCT-116; set-up: dose 30 mg/kg; scale not given: the % may be the effect or the level left; settings: in vivo, 504 h
# Method in brief: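 Female athymic nude NCR nu/nu mice were given HCT-116 cells (1 × 10^6) s.c. in the right flank. Drug in 10% hydroxypropyl-β-cyclodextrin/5% sodium bicarbonate was given orally (QD or BID) for 21 days. Body weight loss was recorded at the end of treatment, and neutrophil counts were also followed for the BID regimen.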
# [12] = target: Mitogen-activated protein kinase 10 (Homo sapiens) (UniProt P53779); experiment: Activity of human JNK3 kinase at 1 uM; method in brief: as §1
# [13] = target: Cyclin-dependent kinase 2/cyclin E1 (Homo sapiens) (UniProt P24864+P24941); experiment: Activity of human CDK2/cyclin E kinase at 1 uM; assay type: protein-complex assay
# [14] = target: Protein kinase C iota type (Homo sapiens) (UniProt P41743); experiment: Activity of human PKCiota kinase at 1 uM; method in brief: as §1
# [15] = target: Cyclin-dependent kinase 2/cyclin A (Homo sapiens) (UniProt P24941+P20248+P78396); experiment: Activity of human CDK2/cyclin A kinase at 1 uM; assay type: protein-complex assay
# [16] = target: Rho-associated protein kinase 1 (Homo sapiens) (UniProt Q13464); experiment: Activity of human ROCK1 kinase at 1 uM; method in brief: as §2
# [17] = Inhibition of PKC by radioactive flashplate assay
# [18] = tested on: PC-3; experiment: Cell cycle arrest in human PC3 cells by accumulation at G1 phase at 1 uM after 24 hrs by flow cytometry relative to control; assay type: functional
# [19] = target: Serine/threonine-protein kinase 10 (Homo sapiens) (UniProt O94804); experiment: Activity of human LOK kinase at 1 uM
# Chain of Serine/threonine-protein kinase 10 (Homo sapiens) (O94804 whole entry, looked up): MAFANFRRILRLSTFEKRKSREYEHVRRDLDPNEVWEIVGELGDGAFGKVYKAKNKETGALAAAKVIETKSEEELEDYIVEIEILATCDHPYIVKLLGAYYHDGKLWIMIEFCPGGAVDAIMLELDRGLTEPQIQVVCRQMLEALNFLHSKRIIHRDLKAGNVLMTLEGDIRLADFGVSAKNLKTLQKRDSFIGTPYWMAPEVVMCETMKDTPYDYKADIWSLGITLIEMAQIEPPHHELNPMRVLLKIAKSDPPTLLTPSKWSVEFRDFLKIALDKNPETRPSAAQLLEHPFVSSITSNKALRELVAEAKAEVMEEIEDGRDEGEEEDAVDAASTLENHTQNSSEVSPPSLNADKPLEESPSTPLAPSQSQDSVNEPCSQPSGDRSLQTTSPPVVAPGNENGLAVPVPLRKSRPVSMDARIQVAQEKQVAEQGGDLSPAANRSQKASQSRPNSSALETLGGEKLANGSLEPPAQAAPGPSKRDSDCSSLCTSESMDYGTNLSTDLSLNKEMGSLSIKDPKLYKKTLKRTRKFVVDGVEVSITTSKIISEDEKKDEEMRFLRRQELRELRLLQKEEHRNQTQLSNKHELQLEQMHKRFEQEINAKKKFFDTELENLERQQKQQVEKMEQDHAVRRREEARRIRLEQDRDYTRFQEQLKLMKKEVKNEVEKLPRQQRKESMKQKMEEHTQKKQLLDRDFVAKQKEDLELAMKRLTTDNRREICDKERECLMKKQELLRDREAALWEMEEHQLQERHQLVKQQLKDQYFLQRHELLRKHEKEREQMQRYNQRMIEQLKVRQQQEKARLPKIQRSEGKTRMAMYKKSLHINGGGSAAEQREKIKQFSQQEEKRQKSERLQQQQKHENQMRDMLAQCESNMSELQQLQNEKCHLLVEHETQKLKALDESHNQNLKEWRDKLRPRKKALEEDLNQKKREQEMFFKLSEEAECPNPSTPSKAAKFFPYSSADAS
# [20] = Plasma concentration in human HCT116 cells xenografted in mouse at 30 mg/kg, po after 24 hrs; assay type: ADME, organism-based, HCT-116; set-up: dose 30 mg/kg, route oral
# [21] = target: Platelet-derived growth factor receptor alpha (Homo sapiens) (UniProt P16234); experiment: Activity of human PDGFRalpha kinase at 1 uM; method in brief: as §2
# [22] = tested on: PC-3; experiment: Induction of apoptosis in human PC3 cells assessed as PARP cleavage at 0.25 uM after 24 hrs by Western blot method; assay type: functional, cell-based
# [23] = tested on: PC-3; experiment: Antiproliferative activity against human PC3 cells after 96 hrs by BrdU cell proliferation ELISA; assay type: functional, cell-based; settings: PC-3, 96 h; method in brief: as §3
# [24] = target: Ribosomal protein S6 kinase alpha-3 (Homo sapiens) (UniProt P51812); experiment: Activity of human Rsk2 kinase at 1 uM; method in brief: as §2
# [25] = tested on: PC-3; experiment: Cell cycle arrest in human PC3 cells by accumulation at G2/M phase at 4 uM after 24 hrs by flow cytometry relative to control; assay type: functional
# Method in brief: (§4)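 DNA content profiles by flow cytometry of PC-3 prostate tumor cells exposed to drug diluted in DMSO for 24 or 48 h. Phase distribution was compared with DMSO-treated control cells.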
# [26] = target: Calcium/calmodulin-dependent protein kinase type II subunit gamma (Homo sapiens) (UniProt Q13555); experiment: Activity of human CaMK2gamma kinase at 1 uM; method in brief: as §1
# [27] = target: Tyrosine-protein kinase ZAP-70 (Homo sapiens) (UniProt P43403); experiment: Activity of human ZAP70 kinase at 1 uM; method in brief: as §2
# Chain of Tyrosine-protein kinase ZAP-70 (Homo sapiens) (P43403 whole entry): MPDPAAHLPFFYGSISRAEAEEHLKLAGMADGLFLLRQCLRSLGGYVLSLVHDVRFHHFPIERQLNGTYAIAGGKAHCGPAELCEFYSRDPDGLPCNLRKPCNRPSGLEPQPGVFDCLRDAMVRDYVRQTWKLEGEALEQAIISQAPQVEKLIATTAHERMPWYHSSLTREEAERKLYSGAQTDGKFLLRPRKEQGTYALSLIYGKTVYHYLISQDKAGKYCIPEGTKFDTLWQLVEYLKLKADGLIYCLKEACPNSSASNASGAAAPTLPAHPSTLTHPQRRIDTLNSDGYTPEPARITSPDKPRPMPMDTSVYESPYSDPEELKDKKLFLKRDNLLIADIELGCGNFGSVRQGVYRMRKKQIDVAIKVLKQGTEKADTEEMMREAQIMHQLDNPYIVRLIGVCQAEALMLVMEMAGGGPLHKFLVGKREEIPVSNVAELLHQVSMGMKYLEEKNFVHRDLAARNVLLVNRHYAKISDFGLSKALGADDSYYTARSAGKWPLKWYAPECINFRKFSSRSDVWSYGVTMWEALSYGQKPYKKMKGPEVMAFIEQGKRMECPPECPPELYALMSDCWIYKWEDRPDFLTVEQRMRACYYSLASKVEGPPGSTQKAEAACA
# [28] = target: Ephrin type-A receptor 5 (Homo sapiens) (UniProt P54756); experiment: Activity of human EphA5 kinase at 1 uM; method in brief: as §1
# [29] = target: Interleukin-1 receptor-associated kinase 1 (Homo sapiens) (UniProt P51617); experiment: Activity of human IRAK1 kinase at 1 uM
# Chain of Interleukin-1 receptor-associated kinase 1 (Homo sapiens) (P51617 whole entry, looked up): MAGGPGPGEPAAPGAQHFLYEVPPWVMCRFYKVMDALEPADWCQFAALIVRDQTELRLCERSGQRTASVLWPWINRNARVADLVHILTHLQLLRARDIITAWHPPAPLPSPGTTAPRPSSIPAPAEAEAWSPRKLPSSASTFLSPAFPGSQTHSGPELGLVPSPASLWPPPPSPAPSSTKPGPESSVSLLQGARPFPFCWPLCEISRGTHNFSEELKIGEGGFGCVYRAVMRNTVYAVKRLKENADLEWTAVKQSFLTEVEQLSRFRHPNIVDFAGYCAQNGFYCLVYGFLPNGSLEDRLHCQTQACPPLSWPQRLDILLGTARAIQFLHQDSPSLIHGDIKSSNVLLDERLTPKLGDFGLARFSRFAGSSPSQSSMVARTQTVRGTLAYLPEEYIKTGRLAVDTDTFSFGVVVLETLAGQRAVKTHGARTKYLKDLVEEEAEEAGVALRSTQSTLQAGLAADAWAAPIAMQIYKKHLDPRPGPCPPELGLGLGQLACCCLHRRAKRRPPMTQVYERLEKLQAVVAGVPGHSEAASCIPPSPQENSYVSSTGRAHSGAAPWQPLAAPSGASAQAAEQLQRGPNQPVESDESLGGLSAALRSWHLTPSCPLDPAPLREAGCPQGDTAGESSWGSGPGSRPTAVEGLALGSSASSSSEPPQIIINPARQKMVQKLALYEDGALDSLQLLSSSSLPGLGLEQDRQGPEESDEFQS
# [30] = target: Serine/threonine-protein kinase PAK 5 (Homo sapiens) (UniProt Q9P286); experiment: Activity of human PAK5 kinase at 1 uM; method in brief: as §2
# [31] = tested on: PC-3; experiment: Cell cycle arrest in human PC3 cells by accumulation at S phase at 1 uM after 24 hrs by flow cytometry relative to control; assay type: functional; method in brief: as §4
# [32] = target: Tyrosine-protein kinase receptor TYRO3 (Homo sapiens) (UniProt Q06418); experiment: Activity of human Rse kinase at 1 uM
# Method in brief: (§5)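 Single-concentration screen across a 226-kinase panel run by an outside provider; test compound at 1 μM with 10 μM ATP in every assay. Other conditions not detailed.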
# [33] = target: Serine/threonine-protein kinase D1 (Homo sapiens) (UniProt Q15139); experiment: Activity of human PKCmu kinase at 1 uM; method in brief: as §1
# [34] = target: SRSF protein kinase 2 (Homo sapiens) (UniProt P78362); experiment: Activity of human SRPK2 kinase at 1 uM; method in brief: as §2
# Chain of SRSF protein kinase 2 (Homo sapiens) (P78362 whole entry, looked up): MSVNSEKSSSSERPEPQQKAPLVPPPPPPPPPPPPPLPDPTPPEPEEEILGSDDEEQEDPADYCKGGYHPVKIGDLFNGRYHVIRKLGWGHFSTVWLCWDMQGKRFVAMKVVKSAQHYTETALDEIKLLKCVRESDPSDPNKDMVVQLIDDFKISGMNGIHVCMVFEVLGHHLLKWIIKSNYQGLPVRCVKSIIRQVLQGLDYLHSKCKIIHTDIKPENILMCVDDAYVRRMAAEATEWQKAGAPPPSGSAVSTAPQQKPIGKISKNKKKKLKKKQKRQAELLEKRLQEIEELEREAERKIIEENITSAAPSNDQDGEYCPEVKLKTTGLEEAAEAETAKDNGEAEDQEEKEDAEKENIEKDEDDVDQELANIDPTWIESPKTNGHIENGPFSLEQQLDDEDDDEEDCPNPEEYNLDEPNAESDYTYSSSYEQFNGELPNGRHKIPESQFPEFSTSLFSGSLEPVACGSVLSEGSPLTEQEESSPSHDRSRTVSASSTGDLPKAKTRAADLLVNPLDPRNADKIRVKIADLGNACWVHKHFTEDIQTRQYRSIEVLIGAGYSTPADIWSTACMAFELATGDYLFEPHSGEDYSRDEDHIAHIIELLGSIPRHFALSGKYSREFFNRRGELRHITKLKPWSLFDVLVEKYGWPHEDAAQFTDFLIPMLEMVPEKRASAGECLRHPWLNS
# [35] = Inhibition of CDK2E by radioactive flashplate assay
# [36] = target: SRSF protein kinase 3 (Homo sapiens) (UniProt Q9UPE1); experiment: Activity of human MSSK1 kinase at 1 uM
# [37] = target: Testis-specific serine/threonine-protein kinase 2 (Homo sapiens) (UniProt Q96PF2); experiment: Activity of human TSSK2 kinase at 1 uM; method in brief: as §2
# [38] = tested on: PC-3; experiment: Cell cycle arrest in human PC3 cells by accumulation at G2/M phase at 1 uM after 24 hrs by flow cytometry relative to control; assay type: functional; method in brief: as §4
# [39] = tested on: Mitogen-activated protein kinase 14 (Homo sapiens), Q16539 [T106M]; experiment: Activity of human SAPK2a T106M mutant kinase at 1 uM; method in brief: as §5
# Chain of Mitogen-activated protein kinase 14 (Homo sapiens), Q16539 [T106M] (Q16539 whole entry T106M): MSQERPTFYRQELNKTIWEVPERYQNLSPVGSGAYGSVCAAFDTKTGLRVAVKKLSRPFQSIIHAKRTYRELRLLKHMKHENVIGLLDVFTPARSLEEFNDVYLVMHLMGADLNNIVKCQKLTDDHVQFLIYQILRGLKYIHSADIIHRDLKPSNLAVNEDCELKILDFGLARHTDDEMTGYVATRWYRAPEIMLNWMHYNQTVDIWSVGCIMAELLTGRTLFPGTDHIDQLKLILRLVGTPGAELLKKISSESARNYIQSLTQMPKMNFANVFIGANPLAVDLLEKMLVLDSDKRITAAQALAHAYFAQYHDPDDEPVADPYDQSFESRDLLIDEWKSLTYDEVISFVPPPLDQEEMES
# [40] = tested on: PC-3; experiment: Cell cycle arrest in human PC3 cells by accumulation at G1 phase at 1 uM after 48 hrs by flow cytometry relative to control; assay type: functional; method in brief: as §4
compound,measurement,setting,value
O=C(O)c1ccc(Nc2ncc3c(n2)-c2ccc(Cl)cc2C(c2c(F)cccc2F)=NC3)cc1 [MLN-8054],Activity,[1],106%
same,Activity,[2],105%
same,Activity,[3],100%
same,IC50,[4],740 nM
same,Activity,[5],114%
same,Activity,[6],104%
same,Activity,[7],98%
same,Activity,[8],88%
same,Activity,[9],95%
same,Activity,[10],100%
same,Activity,[11],73%
same,Activity,[12],125%
same,Activity,[13],97%
same,Activity,[14],109%
same,Activity,[15],96%
same,Activity,[16],120%
same,IC50,[17],> 100000 nM
same,Activity,[18],36.1%
same,Activity,[19],95%
same,concentration at 24 h,[20],400 nM
same,Activity,[21],110%
same,Activity,[22],Active
same,IC50,[23],790 nM
same,Activity,[24],76%
same,Activity,[25],58.8%
same,Activity,[26],112%
same,Activity,[27],96%
same,Activity,[28],80%
same,Activity,[29],110%
same,Activity,[30],100%
same,Activity,[31],14.9%
same,Activity,[32],56%
same,Activity,[33],112%
same,Activity,[34],87%
same,IC50,[35],> 100000 nM
same,Activity,[36],100%
same,Activity,[37],101%
same,Activity,[38],45.4%
same,Activity,[39],130%
same,Activity,[40],23%
